Experiment: Toxicity liver stage against HepG2, at 10uM
Type: cell-based
Design: test concentration 10 uM, cell line HepG2-A16-CD81EGFP
Details: human, HepG2-A16-CD81EGFP cells; read-out: INHIBITION
How it was run: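 Uninfected HepG2-A16-CD81EGFP cells, 3 × 10^3 per well, 1536-well, plated on prespotted compound at 10 μM final, parasite-free screening media added to match infected plates; puromycin 10 μM positive, DMSO 0.5% negative; run in parallel with 48 h PbLuc assay at 37 °C, 5% CO2; viability by CellTiter-Glo luminescence, normalized to controls.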

| SMILES | cytotoxicity at 10 µM [%] |
| --- | --- |
| CCNC(=O)O[C@H]1COCCN(c2nc3ccccc3s2)C1 | -3.04 |
| Cn1ncc2c1NC(=O)CC2c1cccs1 (configuration not stated) | -0.585 |
| COc1ccccc1OCC(=O)NCC(C)(O)C1CC1 (configuration not stated) | -0.419 |
| CC(C)(C)C(O)CCNC(=O)c1ccc(F)cc1Cl (configuration not stated) | 0.0701 |
| O=C(c1ccnnc1)N1CC[C@@H](O)[C@@H]1Cc1ccccc1 | 5.03 |
| Cc1cnc(C(=O)N2CCC3(CC2)CC(c2ccncc2)C(=O)N3)cn1 (configuration not stated) | 9.14 |
| CC(C)NC(=O)N1CCN(S(C)(=O)=O)CC2(CNC(=O)C2)C1 (configuration not stated) | 8.71 |
| COc1ccc(OCC(=O)n2nc(C)c(C)c2C)cc1 | -6.32 |
| Cc1cc(=O)[nH]c(NC2CCN(S(=O)(=O)c3ccccc3)CC2)n1 | -3.02 |
| O=C(c1ccncc1)N1CCc2[nH]nc(Nc3ccccc3)c2C1 | 3.13 |
| Cc1c[nH]c(C2COCCN2C(=O)CCc2c(C)n[nH]c2C)n1 (configuration not stated) | -0.615 |
| CCCNC(=O)C1(Cc2cc(-c3ccccc3)no2)CCN(C(C)=O)C1 (configuration not stated) | 6.6 |
| N#Cc1cnc2c(F)cc(F)cc2c1NC1CCN(CC(N)=O)CC1 | -2.89 |
| NC(=O)C(NC(=O)c1ccc(NC2CC2)nc1)c1ccccc1 (configuration not stated) | 10.8 |
| CC(=O)c1cc(Br)cc(F)c1OCC(=O)NC1CC1 | -6.16 |
| NC1(c2nc(-c3cccs3)cc(=O)[nH]2)CCCCC1 | 6.03 |
| N#CCCN(CC1CCOC1)S(=O)(=O)c1cccc(Cl)c1 (configuration not stated) | 3.81 |
| NCC1(CN2CCOCC2)CCCCC1 | 3.23 |
| COC1CCN(c2ccc(F)cc2CN(C)CC(N)=O)CC1 | -6.91 |
| CN(CCNC(=O)c1ccnc(-n2ccnc2)c1)C1CC1 | 3.31 |
| Cc1cc(CC(=O)NCC(O)COc2ccc(F)c(F)c2)n[nH]1 (configuration not stated) | -7.66 |

| SMILES | cytotoxicity at 10 µM [%] |
| --- | --- |
| CCS(=O)(=O)CC(=O)NC(C)c1ccccc1Oc1ccccc1 (configuration not stated) | -2.97 |
| CC(C)c1nn(C)c(N(C)C)c1CNCc1cccnc1 | -4.6 |
| CC1CCCCN1CCNC(=O)c1ccccc1N1CCOCC1 (configuration not stated) | -4.14 |
| Cc1cc(N2CCN(c3ccc(=O)[nH]n3)CC2)nc(-c2ccncc2)n1 | -5.19 |
| CCc1n[nH]c(C2CN(C(=O)c3cc(C4CC4)on3)CCO2)n1 (configuration not stated) | -6.43 |
| CC(=O)c1ccc(C(=O)NCC2Cc3ccccc3O2)s1 (configuration not stated) | 3.82 |
| Nc1nccnc1C(=O)N1CCN(Cc2cccc3ccccc23)CC1 | -108 |
| CN(Cc1nc(-c2ccccc2)c[nH]1)C(=O)NCC(=O)NC(C)(C)C | 13.4 |
| Cc1ccc(-c2nnc(C(C)NCCn3cc(C)cn3)o2)cc1 (configuration not stated) | -15.8 |
| Cc1cccc(CNCC2COC3(CCCCC3)O2)c1C (configuration not stated) | -139 |
| N#CCCNC(=O)CN1CCC(c2cc3ccccc3[nH]2)CC1 | 0.91 |
| CNC(=O)Cn1nnc(-c2cc3ccccc3o2)n1 | 5.65 |
| NC(=O)CN1CCCN(C(=O)COc2cccc(F)c2)CC1 | -1.97 |
| CN(C)C(=O)N1CCN(c2cc(N3CCCC3CO)ncn2)CC1 (configuration not stated) | -1.81 |
| Cc1ccc(NCc2cc(C#N)ccc2F)cc1-n1nnnc1C | -1.66 |
| O=C(c1c(O)cc(F)cc1F)N1CCc2cnccc21 | -4.18 |
| N#CC1C(=O)Nc2c(cnn2C2CCCC2)C12CCCC2 (configuration not stated) | -7.54 |
| Cc1cc(CN(C)C2CCCN(c3cccnn3)C2)on1 (configuration not stated) | 16 |
| COc1ccc(OCc2cc(C(=O)N3CCC(O)CC3)n[nH]2)c(Cl)c1 | -1.69 |
| CC(C)n1ccnc1C1CCCN(Cc2ccc(F)c(F)c2)C1 (configuration not stated) | 3.89 |
| Cc1ccc(OCC(=O)N2CCN[C@H]3CS(=O)(=O)C[C@H]32)cn1 | -2.7 |

| SMILES | cytotoxicity at 10 µM [%] |
| --- | --- |
| CC(C)N1CCC(CC(=O)N(C)C(C)c2cncs2)CC1 (configuration not stated) | 3.65 |
| O=C(NCCc1cccs1)C1(N2CCCCC2)Cc2ccccc2C1 | -4.86 |
| CCC[C@@H]1CN(c2ncnc3ccsc23)C[C@H]1NS(C)(=O)=O | 3.73 |
| CCOCCNC(=O)c1cccc(S(=O)(=O)NC[C@@H]2C[C@H](F)CN2)c1 | -18.8 |
| CSc1nccc(NCC2CNCCOC2)n1 (configuration not stated) | -5.13 |
| COCc1ncc(-c2nccn2CCS(C)(=O)=O)cn1 | -17.2 |
| CC(C)Cc1nc(CS(C)(=O)=O)n(-c2ccccn2)n1 | 1.66 |
| Cc1noc(-c2ccc(N(C)Cc3ccncc3C)nc2)n1 | -15.1 |
| O=C1CCCCCN1Cc1cccc(OC(F)F)c1 | -6.4 |
| COc1cccc(C2CCN2C(=O)c2cnccn2)c1 (configuration not stated) | 12.2 |
| CN1CCCCCC1C(=O)NCCCn1ncc2ccccc21 (configuration not stated) | -1.43 |
| CC(=O)N1CCCn2nc(CNS(=O)(=O)Cc3ccccc3)cc2C1 | -6.19 |
| Cc1cccc(-c2nc(CN3CCOCS3(=O)=O)c(C)o2)c1 | 2.01 |
| CN(C)CC1(O)CCN(C(=O)c2ccc(-n3cnnc3)cc2Cl)C1 (configuration not stated) | -5.06 |
| COCCN1CCN(Cc2ccc(OCc3nccn3C)cc2)CC1 | -7.11 |
| Cc1cc(C)c(CNC(=O)N(C)Cc2cccc(C#N)c2)c(=O)[nH]1 | -5.49 |
| Cc1ncc2c(n1)CN(CC(=O)NCCOc1ccccc1)CC2 | -8.66 |
| Cc1nc(CN2CCc3nn(C)c(=O)cc3C2)oc1C | -2.74 |
| Cc1cc(C)n(CC2CCCN2C(=O)c2cccc(C#N)c2)n1 (configuration not stated) | -9.19 |
| Cc1ccc(-c2nc(C(=O)N3CCOCC3)cs2)c(C)c1 | 0.22 |
| Cn1cc(C(=O)NCC2CCN(C(=O)NC3CCCCC3)CC2)cn1 | -4.92 |

| SMILES | cytotoxicity at 10 µM [%] |
| --- | --- |
| Cc1ccc(-c2n[nH]cc2CNCC2CCN(CC(C)O)CC2)cc1 (configuration not stated) | -16.6 |
| Cc1nn(C)c(Cl)c1C1CCCN1C(=O)c1ccnn1C (configuration not stated) | -4.87 |
| c1ccc(-c2noc(CNC3CCc4ncnn4C3)n2)nc1 (configuration not stated) | -11.7 |
| CCN(CC)C(=O)CN1CCc2c(nc(C3CCNCC3)nc2NC)C1 | 5.07 |
| C[C@@H](NCc1cccc(Cl)c1)c1onc(-c2ccc(F)cc2)c1C(=O)O | 0.258 |
| N[C@@H](Cc1ccccc1)c1nnc(S(=O)(=O)Cc2cccc(Cl)c2)o1 | 7.87 |
| COc1ccc(C[C@H]2CN(c3nnc(C)s3)CC[C@@H]2OC)cc1 | -3.23 |
| O=C(c1ccco1)N1CCc2c(COCC3CC3)cncc2C1 | -71.3 |
| CC(C)n1nc(CNc2ncccn2)c2c1CN(C)CC2 | -142 |
| Cc1noc(C)c1CN1CC[C@H]2OCC[C@@H](C(=O)NCC3CC3)[C@@H]2C1 | -8.55 |
| CCN1CCC2(CN(C(=O)N(C)C)CC23CCNCC3)C1=O (configuration not stated) | 4.29 |
| Cn1cc(CN2C[C@@H]3CCCO[C@@H]3[C@H](N3CCCC3=O)C2)cn1 | 1.27 |
| O=C(N[C@@H]1CN(c2ncccn2)C[C@@H]2CCCO[C@@H]21)c1ccnnc1 | 6.32 |
| Fc1cnc(N2CCCC3(CCN(Cc4ccco4)C3)C2)nc1 (configuration not stated) | -84.9 |
| CC(C)NC(=O)N1CCC2(CC1)NC(=O)CC2c1ccncc1 (configuration not stated) | -2.94 |
| CC(C)NC(=O)N1CCCn2cnc(CO)c2C1 | -151 |
| CN(CCO)Cc1nnc(C2CCN(CC3[C@H]4CNC[C@@H]34)CC2)n1C (some centres not stated) | -0.517 |
| O=C(c1ccncc1)N1C[C@H]2CC[C@@H](C1)N(C(=O)C1CCCC1)C2 | 6.77 |
| CC(c1cn2ccsc2n1)n1cc2[nH]cccc-2c1=O (configuration not stated) | -1.97 |
